Experimental findings from ChEMBL document CHEMBL1126139 (J Med Chem, 1992) are described below.

The target of assay [1] is T1, Glycine receptor subunit alpha-1 (Rattus norvegicus, UniProt P07727).
T1 sequence (P07727 whole entry): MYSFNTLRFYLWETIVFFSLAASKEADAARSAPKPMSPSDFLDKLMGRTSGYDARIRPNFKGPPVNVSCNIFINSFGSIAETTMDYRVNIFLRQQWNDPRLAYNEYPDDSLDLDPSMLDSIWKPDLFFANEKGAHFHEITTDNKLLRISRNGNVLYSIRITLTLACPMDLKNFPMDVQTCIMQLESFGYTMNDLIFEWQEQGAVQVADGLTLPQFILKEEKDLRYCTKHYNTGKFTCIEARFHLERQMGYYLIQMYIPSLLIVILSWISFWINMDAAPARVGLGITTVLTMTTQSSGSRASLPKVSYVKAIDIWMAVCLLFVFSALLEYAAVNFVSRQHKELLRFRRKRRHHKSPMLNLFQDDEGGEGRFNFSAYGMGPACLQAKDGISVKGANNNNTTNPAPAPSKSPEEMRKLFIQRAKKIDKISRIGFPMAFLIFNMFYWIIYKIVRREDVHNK
Kind of assay: Inhibitory concentration required to inhibit [3H]strychnine binding to […] of rat spinal cord membranes.

Assay [2] in a line: Ability to displace [3H]strychnine-sensitive glycine receptor binding to rat spinal cord membranes; at 100 uM.
Assay [3] has as its target T1, Glycine receptor subunit alpha-1. Kind of assay: Inhibitory concentration required to inhibit [3H]strychnine binding to […]. The method, boiled down:
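[3H]Strychnine displacement; IC50 obtained by nonlinear curve fitting to a Langmuir isotherm.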

Assay [4] is filed under the species Mus musculus. Nature of the assay: Change in input resistance of cultured spinal cord neurons produced at a dose 100 uM. In kind it is functional.
The species named for assay [5] is Mus musculus. Kind of assay: Change in input resistance of cultured spinal cord neurons produced at a dose 1 mM. Format: functional.
Assay [6] is filed under the species Mus musculus. Kind of assay: Change in input resistance of cultured spinal cord neurons produced at a dose 1 mM+100 uM tetrodotoxin. Format: functional.
Assay [7] is filed under the species Mus musculus. Kind of assay: Change in input resistance of cultured spinal cord neurons produced at a dose 100 uM+100 uM tetrodotoxin. Format: functional.
The species named for assay [8] is Mus musculus. Nature of the assay: Change in input resistance of cultured spinal cord neurons produced at a dose 1 mM+100 uM strychnine. In kind it is functional.
The species named for assay [9] is Mus musculus. Nature of the assay: Change in input resistance of cultured spinal cord neurons produced at a dose 100 uM+100 uM bicuculline+3 uM tetrodotoxin. Format: functional.
Assay [10] is filed under the species Mus musculus. Nature of the assay: Change in input resistance of cultured spinal cord neurons produced at a dose 1 mM+100 uM bicuculline+3 uMtetrodotoxin. In kind it is functional.
The species entered for assay [11] is Mus musculus. Nature of the assay: Change in input resistance of cultured spinal cord neurons produced at a dose 100 uM tetrodotoxin. Format: functional.

Turning to `C[C@@H](N)C(=O)O` [D-ALANINE], in assay [1], the IC50 came out at 90.9 µM.

Turning to `O=C(O)c1cc[nH]c1`, the inhibition in assay [2] amounted to 46%.

The molecule `O=C(O)[C@@H]1CCCN1` (stereo in doubt; 8) [PROLINE] displayed an IC50 in assay [3] of 17.2 µM.

In assay [3], `O=C(O)C1CCN1` (stereo not given) yielded an IC50 of 399 µM.

For `O=C(O)[C@@H]1CCCN1` (stereo in doubt) [PROLINE], in assay [3], the concentration for half-maximal inhibition (IC50) is 414 µM.

In the case of `NCCC(=O)O` [BETA-ALANINE], the IC50 in assay [1] was determined as 11.6 µM.

In turn, `C[C@H](N)C(=O)O` [ALANINE] registered an IC50 in assay [3] of 198 µM.

Regarding `O=C(O)C1CNC1`, the IC50 in assay [3] was 23.7 µM. Besides, the Activity in [4] was determined as 9.4%; in assay [5], 83.1%; in assay [6], 71.7%; in assay [7] it was 10.7%; in [8] it was 37.7%.

In the case of `O=C(O)C1CCNCC1` [ISONIPECOTIC ACID], the Activity is on record as 3% in [9], 0.1% in [10], 19.2% in [4] and 73.6% in assay [5]. The molecule also showed an IC50 in assay [3] of 94.1 µM.

As for `O=C(O)C1=CCNC1`, the Activity in assay [11] worked out at 5.1%; in [4] it was 22.7%; in assay [5] it was 60.4%; in assay [6] it was 37.2%; in assay [8], 4.7%. This molecule also displayed an IC50 in assay [3] of 7.9 µM.

Regarding `O=C(O)C1C=CCN1` (stereo not given), the IC50 in [3] worked out at 242 µM.

For orientation: IC50 means the concentration at which inhibition is half-maximal. Higher therefore signals lower potency. The inhibition is the change of the read-out against control, counted positive when it falls. A lower inhibition goes with a weak effect.
